# Where a SMILES comes first, the peptide text is derived from it. Bridges are numbered along the chain shown (N, C = ends). Roman numbers before positions name the chains, in order. [ ]: non-standard residue; d: D form. Dap = NC[C@H](N)C(=O)O
# Key:
# [1] = target: T1, Neuropeptide Y receptor type 5 (Homo sapiens, UniProt Q15761); test: Affinity for cloned Y5 receptor using [125I]PYY as radioligand
# T1 sequence (Q15761 whole entry): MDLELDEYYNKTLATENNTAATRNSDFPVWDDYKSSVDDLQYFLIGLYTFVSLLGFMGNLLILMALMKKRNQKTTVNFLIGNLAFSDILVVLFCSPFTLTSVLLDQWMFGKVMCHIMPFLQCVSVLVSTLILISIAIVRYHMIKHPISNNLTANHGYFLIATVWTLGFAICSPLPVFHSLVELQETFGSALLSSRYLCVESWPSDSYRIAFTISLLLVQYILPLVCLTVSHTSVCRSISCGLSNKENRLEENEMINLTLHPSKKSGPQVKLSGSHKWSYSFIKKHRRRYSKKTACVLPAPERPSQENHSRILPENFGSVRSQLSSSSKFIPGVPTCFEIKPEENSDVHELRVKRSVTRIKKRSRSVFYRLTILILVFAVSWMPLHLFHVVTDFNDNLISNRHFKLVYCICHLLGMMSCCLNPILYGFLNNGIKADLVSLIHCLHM
# [2] = target: T2, Neuropeptide Y receptor type 2 (Homo sapiens, UniProt P49146); test: Agonist potency for the inhibition of Forskolin stimulated cAMP synthesis in cells expressing cloned Y2 receptors; assay type: functional
# T2 sequence (P49146 whole entry): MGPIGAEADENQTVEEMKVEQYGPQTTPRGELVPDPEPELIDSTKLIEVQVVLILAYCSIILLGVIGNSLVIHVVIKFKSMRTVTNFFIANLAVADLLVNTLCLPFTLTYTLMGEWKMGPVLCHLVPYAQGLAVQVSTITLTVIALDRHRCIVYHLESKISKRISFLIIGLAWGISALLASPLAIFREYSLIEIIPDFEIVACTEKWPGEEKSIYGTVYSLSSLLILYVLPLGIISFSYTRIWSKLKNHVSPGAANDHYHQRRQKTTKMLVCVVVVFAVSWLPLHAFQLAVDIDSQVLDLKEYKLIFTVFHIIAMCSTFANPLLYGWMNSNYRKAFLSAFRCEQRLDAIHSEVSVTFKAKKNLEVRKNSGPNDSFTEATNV
# [3] = target: T3, Neuropeptide Y receptor type 4 (Homo sapiens, UniProt P50391); test: Affinity for cloned Y4 receptor using [125I]PP as radioligand
# [4] = target: T2, Neuropeptide Y receptor type 2; test: Affinity for cloned Y2 receptor using [125I]PYY as radioligand
# [5] = target: T4, Neuropeptide Y receptor type 1 (Homo sapiens) (UniProt P25929); test: Selectivity ratio of Y1/Y2/Y4/Y5; 1/790/3/1640
# T4 sequence (whole entry): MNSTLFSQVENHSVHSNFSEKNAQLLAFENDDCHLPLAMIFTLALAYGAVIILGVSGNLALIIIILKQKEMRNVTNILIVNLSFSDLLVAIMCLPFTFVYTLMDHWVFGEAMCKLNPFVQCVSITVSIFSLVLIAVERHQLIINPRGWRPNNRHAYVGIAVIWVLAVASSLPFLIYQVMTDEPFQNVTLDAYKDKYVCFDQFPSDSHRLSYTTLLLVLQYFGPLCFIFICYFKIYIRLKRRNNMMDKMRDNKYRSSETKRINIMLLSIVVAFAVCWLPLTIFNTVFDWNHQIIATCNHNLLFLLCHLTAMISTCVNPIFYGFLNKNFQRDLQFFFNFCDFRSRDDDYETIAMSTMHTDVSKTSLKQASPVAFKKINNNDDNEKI
# [6] = target: T5, Neuropeptide Y receptor type 1 (Homo sapiens, UniProt P25929); test: Affinity for cloned Y1 receptor using [125I]PYY as radioligand
# T5 sequence (P25929 whole entry): T4 sequence (whole entry)
# [7] = target: T1, Neuropeptide Y receptor type 5; test: Agonist potency for the inhibition of Forskolin stimulated cAMP synthesis in cells expressing cloned Y5 receptors; assay type: functional
# [8] = target: T3, Neuropeptide Y receptor type 4; test: Agonist potency for the inhibition of Forskolin stimulated cAMP synthesis in cells expressing cloned Y4 receptors; assay type: functional
# How it was run: (§1)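 Inhibition of forskolin-driven cAMP synthesis in cells expressing the Y4 receptor, with PP run as the reference control.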
# [9] = target: T1, Neuropeptide Y receptor type 5; test: Agonist potency for the inhibition of Forskolin stimulated cAMP synthesis in cells expressing cloned Y5 receptors(no effect at <20000 nM); assay type: functional
# [10] = target: T3, Neuropeptide Y receptor type 4; test: Agonist potency for the inhibition of Forskolin stimulated cAMP synthesis in cells expressing cloned Y4 receptors(no effect at <20000 nM); assay type: functional; how it was run: as §1
# [11] = target: Neuropeptide Y receptor type 2 (Homo sapiens) (UniProt P49146); test: Agonist potency for the inhibition of Forskolin stimulated cAMP synthesis in cells expressing cloned Y2 receptors; no effect means no agonist activity at <20 000 nM
# T3 sequence (P50391 whole entry): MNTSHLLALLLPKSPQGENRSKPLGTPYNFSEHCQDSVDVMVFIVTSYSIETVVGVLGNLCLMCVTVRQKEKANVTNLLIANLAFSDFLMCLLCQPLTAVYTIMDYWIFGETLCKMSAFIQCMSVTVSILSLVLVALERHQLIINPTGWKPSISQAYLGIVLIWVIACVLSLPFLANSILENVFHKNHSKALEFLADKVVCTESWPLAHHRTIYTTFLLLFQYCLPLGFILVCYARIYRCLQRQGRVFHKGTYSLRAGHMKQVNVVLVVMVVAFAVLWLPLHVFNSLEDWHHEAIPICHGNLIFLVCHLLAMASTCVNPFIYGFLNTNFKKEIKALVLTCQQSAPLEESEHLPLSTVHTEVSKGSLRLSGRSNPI
structure (smiles),measurement,setting,value
"CC[C@H](C)[C@H](N)C(=O)N[C@H]1CCC(=O)NC[C@@H](C(=O)N[C@@H](Cc2ccc(O)cc2)C(=O)N[C@@H](CCCN=C(N)N)C(=O)N[C@@H](CC(C)C)C(=O)N[C@@H](CCCN=C(N)N)C(=O)N[C@@H](Cc2ccc(O)cc2)C(N)=O)NC(=O)[C@@H]2CCCN2C(=O)[C@@H](NC(=O)[C@@H](N)[C@@H](C)CC)CCC(=O)NC[C@@H](C(=O)N[C@@H](Cc2ccc(O)cc2)C(=O)N[C@@H](CCCN=C(N)N)C(=O)N[C@@H](CC(C)C)C(=O)N[C@@H](CCCN=C(N)N)C(=O)N[C@@H](Cc2ccc(O)cc2)C(N)=O)NC(=O)[C@@H]2CCCN2C1=O (I: H-IEP[Dap]YRLRY-NH2 / II: H-IEP[Dap]YRLRY-NH2; amide I:2-II:4, I:4-II:2)",Ki,[1],115 nM
same,EC50,[2],983 nM
same,Ki,[3],0.26 nM
same,Ki,[4],55 nM
same,Selectivity,[5],Y1/Y4/Y2/Y5
same,Ki,[6],0.07 nM
same,EC50,[7],2050 nM
same,EC50,[8],2.5 nM
CC[C@H](C)[C@H](N)C(=O)N[C@H]1CCC(=O)NC[C@@H](C(=O)N[C@@H](Cc2ccc(O)cc2)C(=O)N[C@@H](CCCN=C(N)N)C(=O)N[C@@H](CC(C)C)C(=O)N[C@@H](CCCN=C(N)N)CN[C@@H](Cc2ccc(O)cc2)C(N)=O)NC(=O)[C@@H]2CCCN2C(=O)[C@@H](NC(=O)[C@@H](N)[C@@H](C)CC)CCC(=O)NC[C@@H](C(=O)N[C@@H](Cc2ccc(O)cc2)C(=O)N[C@@H](CCCN=C(N)N)C(=O)N[C@@H](CC(C)C)C(=O)N[C@@H](CCCN=C(N)N)CN[C@@H](Cc2ccc(O)cc2)C(N)=O)NC(=O)[C@@H]2CCCN2C1=O,EC50,[9],Not Active
same,EC50,[10],Not Active
same,EC50,[11],Not Active

# Reference: ChEMBL document CHEMBL1134468 (J Med Chem, 2001)
